Laboratory results as given in ChEMBL document CHEMBL3352499, “One pot three components microwave assisted and conventional synthesis of new 3-(4-chloro-2-hydroxyphenyl)-2-(substituted) thiazolidin-4-one as antimicrobial agents” (Bioorg Med Chem Lett, 2014).
Values after ≈ are worked out from the molar mass of the structure shown. Where a name gives a salt, the structure may show the parent alone.

Legend:
Bacillus subtilis [1] = assay: Antimicrobial activity against Bacillus subtilis NCIM-2063 after 20 hrs by two fold serial macrodilution technique; format: functional; settings: NCIM-2063, 20 h
How it was run: (§1)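 Serial macrodilution in 96-well microtiter plates. Compounds were dissolved in saline (0.8% NaCl) containing 5% DMSO, and strains were incubated with a range of concentrations for 20 h at 37 °C on a rotary shaker (160 rpm). MIC was the lowest concentration without growth. Runs were in triplicate, with the mean taken. The negative control was 5% DMSO.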

Bacillus subtilis [2] = assay: Bactericidal activity against Bacillus subtilis NCIM-2063 after 72 hrs by two fold serial macrodilution technique; format: functional; settings: NCIM-2063, 72 h
How it was run: (§2)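 Serial subcultivation followed 72 h of exposure to compounds dissolved in saline containing 5% DMSO. MBC/MFC was the lowest concentration with no visible growth, taken as 99.5% killing of the original inoculum. Runs were in triplicate, with the mean reading used.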

Staphylococcus aureus [3] = assay: Antimicrobial activity against Staphylococcus aureus NCIM-2901 after 20 hrs by two fold serial macrodilution technique; format: functional; settings: NCIM-2901, 20 h; how it was run: as §1
Staphylococcus aureus [4] = assay: Bactericidal activity against Staphylococcus aureus NCIM-2901 after 72 hrs by two fold serial macrodilution technique; format: functional; settings: NCIM-2901, 72 h; how it was run: as §2
Escherichia coli [5] = assay: Antimicrobial activity against Escherichia coli NCIM-2256 after 20 hrs by two fold serial macrodilution technique; format: functional; settings: NCIM-2256, 20 h; how it was run: as §1
Escherichia coli [6] = assay: Bactericidal activity against Escherichia coli NCIM-2256 after 72 hrs by two fold serial macrodilution technique; format: functional; settings: NCIM-2256, 72 h; how it was run: as §2
Salmonella typhimurium [7] = assay: Antimicrobial activity against […] after 20 hrs by two fold serial macrodilution technique; format: functional, Salmonella enterica subsp. enterica serovar Typhimurium; settings: Salmonella enterica; how it was run: as §1
Salmonella typhimurium [8] = assay: Bactericidal activity against […] after 72 hrs by two fold serial macrodilution technique; format: functional, Salmonella enterica subsp. enterica serovar Typhimurium; settings: Salmonella enterica; how it was run: as §2
Candida albicans [9] = assay: Antimicrobial activity against Candida albicans NCIM-3471 after 20 hrs by two fold serial macrodilution technique; format: functional; settings: NCIM-3471, 20 h
Candida albicans [10] = assay: Fungicidal activity against Candida albicans NCIM-3471 after 48 to 72 hrs by two fold serial macrodilution technique; format: functional; how it was run: as §2
Aspergillus flavus [11] = assay: Antimicrobial activity against Aspergillus flavus NCIM-539 after 20 hrs by two fold serial macrodilution technique; format: functional; settings: NCIM-539, 20 h
Aspergillus flavus [12] = assay: Fungicidal activity against Aspergillus flavus NCIM-539 after 48 to 72 hrs by two fold serial macrodilution technique; format: functional; how it was run: as §2
Aspergillus niger [13] = assay: Antimicrobial activity against Aspergillus niger NCIM-1196 after 20 hrs by two fold serial macrodilution technique; format: functional; settings: NCIM-1196, 20 h
Aspergillus niger [14] = assay: Fungicidal activity against Aspergillus niger NCIM-1196 after 48 to 72 hrs by two fold serial macrodilution technique; format: functional; how it was run: as §2
Cryptococcus neoformans [15] = assay: Antimicrobial activity against Cryptococcus neoformans NCIM-3378 after 20 hrs by two fold serial macrodilution technique; format: functional; settings: NCIM-3378, 20 h
Cryptococcus neoformans [16] = assay: Fungicidal activity against Cryptococcus neoformans NCIM-3378 after 48 to 72 hrs by two fold serial macrodilution technique; format: functional; how it was run: as §2
HeLa = assay: Cytotoxicity against human HeLa cells by SRB method; format: cell-based
How it was run: (§3)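 SRB colorimetric growth assay. IC50, in µM, was the concentration inhibiting cell growth by 50% relative to untreated control cells. Runs were in triplicate in three independent experiments, with means reported. The positive control was doxorubicin.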

MCF7 = assay: Cytotoxicity against human MCF7 cells by SRB method; format: cell-based; how it was run: as §3

| Compound | MIC (Bacillus subtilis [1]) [µg/mL] | MBC (Bacillus subtilis [2]) [µg/mL] | MIC (Staphylococcus aureus [3]) [µg/mL] | MBC (Staphylococcus aureus [4]) [µg/mL] | MIC (Escherichia coli [5]) [µg/mL] | MBC (Escherichia coli [6]) [µg/mL] | MIC (Salmonella typhimurium [7]) [µg/mL] | MBC (Salmonella typhimurium [8]) [µg/mL] | MIC (Candida albicans [9]) [µg/mL] | MFC (Candida albicans [10]) [µg/mL] | MIC (Aspergillus flavus [11]) [µg/mL] | MFC (Aspergillus flavus [12]) [µg/mL] | MIC (Aspergillus niger [13]) [µg/mL] | MFC (Aspergillus niger [14]) [µg/mL] | MIC (Cryptococcus neoformans [15]) [µg/mL] | MFC (Cryptococcus neoformans [16]) [µg/mL] | IC50 (HeLa) [µM] | IC50 (MCF7) [µM] |
| --- | --- | --- | --- | --- | --- | --- | --- | --- | --- | --- | --- | --- | --- | --- | --- | --- | --- | --- |
| O=C1CSC(c2cccs2)N1c1ccc(Cl)cc1O (stereo not given) | 35 (≈ 112 µM) | 55 (≈ 176 µM) | 60 (≈ 192 µM) | 150 (≈ 481 µM) | 85 (≈ 273 µM) | 160 (≈ 513 µM) | 70 (≈ 224 µM) | 155 (≈ 497 µM) | 100 (≈ 321 µM) | 160 (≈ 513 µM) | 25 (≈ 80.2 µM) | 45 (≈ 144 µM) | 70 (≈ 224 µM) | 155 (≈ 497 µM) | 95 (≈ 305 µM) | 160 (≈ 513 µM) | 66.6 | 64.9 |
| O=C1CSC(c2ccccn2)N1c1ccc(Cl)cc1O (stereo not given) | 85 (≈ 277 µM) | 165 (≈ 538 µM) | 60 (≈ 196 µM) | 155 (≈ 505 µM) | 90 (≈ 293 µM) | 165 (≈ 538 µM) | 85 (≈ 277 µM) | 150 (≈ 489 µM) | 55 (≈ 179 µM) | 155 (≈ 505 µM) | 100 (≈ 326 µM) | 165 (≈ 538 µM) | 80 (≈ 261 µM) | 155 (≈ 505 µM) | 75 (≈ 244 µM) | 150 (≈ 489 µM) | 87.2 | 88.7 |
| O=C1CSC(c2ccc(O)cc2)N1c1ccc(Cl)cc1O (stereo not given) | 15 (≈ 46.6 µM) | 25 (≈ 77.7 µM) | 6 (≈ 18.6 µM) | 20 (≈ 62.2 µM) | 20 (≈ 62.2 µM) | 35 (≈ 109 µM) | 25 (≈ 77.7 µM) | 45 (≈ 140 µM) | 25 (≈ 77.7 µM) | 40 (≈ 124 µM) | 20 (≈ 62.2 µM) | 35 (≈ 109 µM) | 55 (≈ 171 µM) | 115 (≈ 357 µM) | 60 (≈ 186 µM) | – | 63.8 | 59.4 |
| Cc1ncsc1C1SCC(=O)N1c1ccc(Cl)cc1O (stereo not given) | 30 (≈ 91.8 µM) | 55 (≈ 168 µM) | 15 (≈ 45.9 µM) | 20 (≈ 61.2 µM) | 15 (≈ 45.9 µM) | 20 (≈ 61.2 µM) | 20 (≈ 61.2 µM) | 40 (≈ 122 µM) | 30 (≈ 91.8 µM) | 45 (≈ 138 µM) | 3 (≈ 9.18 µM) | 20 (≈ 61.2 µM) | 80 (≈ 245 µM) | 135 (≈ 413 µM) | 55 (≈ 168 µM) | – | 78.5 | 75.7 |
| N#Cc1ccc(C2SCC(=O)N2c2ccc(Cl)cc2O)cc1 (stereo not given) | 100 (≈ 302 µM) | 140 (≈ 423 µM) | 35 (≈ 106 µM) | 145 (≈ 438 µM) | 90 (≈ 272 µM) | 120 (≈ 363 µM) | 55 (≈ 166 µM) | 115 (≈ 348 µM) | 90 (≈ 272 µM) | 140 (≈ 423 µM) | 60 (≈ 181 µM) | 115 (≈ 348 µM) | 100 (≈ 302 µM) | 145 (≈ 438 µM) | 85 (≈ 257 µM) | – | 83.2 | 81.2 |
| CC1(C)S[C@@H]2[C@H](NC(=O)[C@H](N)c3ccccc3)C(=O)N2[C@H]1C(=O)O [AMPICILLIN] | 12.5 (≈ 35.8 µM) | 17.5 (≈ 50.1 µM) | 12.5 (≈ 35.8 µM) | 17.5 (≈ 50.1 µM) | 12.5 (≈ 35.8 µM) | 17.5 (≈ 50.1 µM) | 12.5 (≈ 35.8 µM) | 17.5 (≈ 50.1 µM) | – | – | – | – | – | – | – | – | – | – |
| O=C(O)c1cn(C2CC2)c2cc(N3CCNCC3)c(F)cc2c1=O [CIPROFLOXACIN] | 6.25 (≈ 18.9 µM) | 13 (≈ 39.2 µM) | – | 13 (≈ 39.2 µM) | 7.5 (≈ 22.6 µM) | 8 (≈ 24.1 µM) | 7.5 (≈ 22.6 µM) | 8 (≈ 24.1 µM) | – | – | – | – | – | – | – | – | – | – |
| COc1cccc2c1C(=O)c1c(O)c3c(c(O)c1C2=O)C[C@@](O)(C(=O)CO)C[C@@H]3O[C@H]1C[C@H](N)[C@H](O)[C@H](C)O1 [DOXORUBICIN HYDROCHLORIDE] | – | – | – | – | – | – | – | – | – | – | – | – | – | – | – | – | < 0.1 | < 0.1 |
| OC(Cn1cncn1)(Cn1cncn1)c1ccc(F)cc1F [FLUCONAZOLE] | – | – | – | – | – | – | – | – | 10 (≈ 32.7 µM) | 22.5 (≈ 73.5 µM) | 6.25 (≈ 20.4 µM) | 16.5 (≈ 53.9 µM) | 6.25 (≈ 20.4 µM) | 16.5 (≈ 53.9 µM) | 6.25 (≈ 20.4 µM) | 16.5 (≈ 53.9 µM) | – | – |
| Clc1ccc(COC(Cn2ccnc2)c2ccc(Cl)cc2Cl)c(Cl)c1 (stereo not given) [MICONAZOLE] | – | – | – | – | – | – | – | – | 3.25 (≈ 7.81 µM) | 12.5 (≈ 30 µM) | 3.25 (≈ 7.81 µM) | 12.5 (≈ 30 µM) | 3.25 (≈ 7.81 µM) | 12.5 (≈ 30 µM) | 3.25 (≈ 7.81 µM) | 12.5 (≈ 30 µM) | – | – |
